Results on 39 molecules are retold here after ChEMBL document CHEMBL4651341, “The discovery of a novel series of compounds with single-dose efficacy against juvenile and adult Schistosoma species” (PLoS Negl Trop Dis, 2021).

The experiment relates to Schistosoma mansoni. The experiment is described as follows: Concentration required to kill 50% of 21 day old worms 5 days after drug treatment. The experiment is classed as functional, organism-based. Particulars: Puerto Rican, 120 h. The procedure, abridged:
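Juvenile S. mansoni (Puerto Rican strain) were perfused from CD1 mice 3 weeks post-infection and washed. They were cultured 6–8 per well in 200 µL DMEM with 2 mM glutamine, penicillin/streptomycin and 10% FCS at 37 °C, 5% CO2. Viability of individual worms was scored on day 5 after dosing (120 h).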

As usually defined, the EC50 is the concentration giving half of the maximal effect. `CC(C)c1cccc(-c2ccc3nnc(-c4cccnc4)n3c2)c1` yielded a concentration for a half-maximal effect (EC50) greater than 25 µM. As for `Cc1nnc2ccc(-c3cccc(C(C)C)c3)cn12`, the concentration giving a half-maximal response (EC50) is greater than 25 µM. As for `COc1ccc(-c2nnc3ccc(-c4cnn(CCN5CCOCC5)c4)cn23)cc1OC`, the figure is greater than 25 µM; as for `CC(C)c1cccc(-c2ccc3nnc(-c4cn[nH]c4)n3c2)c1`, greater than 25 µM; as for `CC(C)Oc1cccc(-c2ccc3nnc(-c4ccnc(C(F)(F)F)c4)n3c2)c1`, greater than 25 µM. `CNC(=O)c1cccc(-c2ccc3nnc(-c4ccc(OC)c(OC)c4)n3c2)c1`: the EC50 is greater than 25 µM. The molecule `COc1ccc(-c2nnc3ccc(-c4cccc(CN)c4)cn23)cc1OC` showed an EC50 greater than 25 µM.

Consider `COc1ccc(-c2nnc3ccc(-c4cccc(C#N)c4)cn23)cc1OC`, for which the EC50 is greater than 25 µM. `COc1ccc(-c2nnc3ccc(-c4cccc(S(=O)(=O)N5CCOCC5)c4)cn23)cc1OC` showed a concentration giving a half-maximal response (EC50) greater than 25 µM. For `COc1ccc(-c2nnc3ccc(-c4ccc5c(c4)OCCO5)cn23)cc1OC`, the half-maximal effective concentration (EC50) was greater than 25 µM. Take `COc1ccc(-c2nnc3ccc(-c4c(OC)cccc4OC)cn23)cc1OC`: the 50% effective concentration (EC50) was greater than 25 µM.

The molecule `Cc1cnc2cnc(-c3cccc(OC(C)C)c3)cn12` displayed a half-maximal effective concentration (EC50) greater than 25 µM. As for `COc1cccc(-c2ccc3nnc(-c4ccc(OC)c(OC)c4)n3c2)n1`, the figure is greater than 25 µM; as for `COc1ccc(-c2nnc3ccc(-c4ccc5c(c4)CCO5)cn23)cc1OC`, greater than 25 µM.

Regarding `CC(C)c1cccc(-c2ccc3nnc(-c4ccnc(C(F)(F)F)c4)n3c2)c1`, the 50% effective concentration (EC50) is greater than 25 µM. `COc1ncc(-c2ccc3nnc(-c4ccc(OC)c(OC)c4)n3c2)cn1`: the EC50 is greater than 25 µM. As for `CC(C)c1cccc(-c2ccc3nnc(-c4ccc(CN)cc4)n3c2)c1`, the figure is greater than 25 µM; as for `CC(C)c1cccc(-c2ccc3nnc(-c4cnn(C)c4)n3c2)c1`, greater than 25 µM; as for `COc1ccc(-c2nnc3ccc(-c4ccc(O)nc4)cn23)cc1OC`, greater than 25 µM. In turn, `COc1ccc(-c2nnc3ccc(-c4cccc(N)c4)cn23)cc1OC` yielded a concentration giving a half-maximal response (EC50) greater than 25 µM.

In turn, `COc1ccc(-c2nnc3ccc(-c4cn[nH]c4)cn23)cc1OC` yielded an EC50 greater than 25 µM. `COc1ccc(-c2nnc3ccc(-c4ccccn4)cn23)cc1OC` gave an EC50 greater than 25 µM. Turning to `COc1ccc(-c2nnc3ccc(-c4ccc(C)nc4)cn23)cc1OC`, the 50% effective concentration (EC50) was greater than 25 µM. The molecule `COc1ccc(-c2nnc3ccc(-c4ccnc(C(F)(F)F)c4)cn23)cc1OC` yielded an EC50 greater than 25 µM. `COc1cc(-c2ccc3nnc(-c4ccc(OC)c(OC)c4)n3c2)ccn1`: the EC50 was greater than 25 µM. `COc1ccc(-c2ccc3nnc(-c4ccc(OC)c(OC)c4)n3c2)cn1` yielded a 50% effective concentration (EC50) greater than 25 µM. With `Cc1ccc(-c2nnc3ccc(-c4cccc(OC(C)C)c4)cn23)cn1`, the EC50 was greater than 25 µM. As for `CC(C)c1cccc(-c2ccc3nnc(-c4ccncc4)n3c2)c1`, the EC50 was greater than 25 µM. `COc1ccc(-c2nnc3ccc(-c4ccc5[nH]ncc5c4)cn23)cc1OC` returned a concentration for a half-maximal effect (EC50) greater than 25 µM. As for `COc1ccc(-c2nnc3ccc(-c4ccc5c(cnn5C)c4)cn23)cc1OC`, the figure is greater than 25 µM; as for `CC(C)c1cccc(-c2ccc3nnc(-c4ccnn4C)n3c2)c1`, greater than 25 µM; as for `COc1cccc(-c2ccc3nnc(-c4ccc(OC)c(OC)c4)n3c2)c1`, greater than 25 µM.

For the molecule `CC(C)c1cccc(-c2ccc3nnc(-c4cnc5[nH]ncc5c4)n3c2)c1`, the EC50 is greater than 25 µM. For the molecule `COc1ccc(-c2nnc3ccc(-c4ccc(N5CCN(C)CC5)nc4)cn23)cc1OC`, the concentration for a half-maximal effect (EC50) was greater than 25 µM. As for `COc1ccc(-c2nnc3ccc(-c4ccc5cn[nH]c5c4)cn23)cc1OC`, the figure is greater than 25 µM; as for `COc1ncc(-c2nnc3ccc(-c4cccc(C(C)C)c4)cn23)cn1`, greater than 25 µM. In turn, `COc1ccc(-c2nnc3ccc(-c4ccc(F)cc4)cn23)cc1OC` had a half-maximal effective concentration (EC50) greater than 25 µM. Turning to `COc1ccc(-c2nnc3ccc(-c4cccnc4OC)cn23)cc1OC`, the EC50 was greater than 25 µM. In turn, `COc1ccc(-c2nnc3ccc(-c4cccc(CO)c4)cn23)cc1OC` had an EC50 greater than 25 µM.
